Source: ChEMBL document CHEMBL1944532, “Synthesis and evaluation of anticancer activity of some novel 6-aryl-2-(p-sulfamylphenyl)-pyridazin-3(2H)-ones” (Eur J Med Chem, 2012)
Active and inactive are the calls of the source. No cut-off for these calls is given here.

Legend:
HCC 2998 = assay: Cytotoxicity against human HCC2998 cells after 48 hrs by SRB assay; format: functional; details: HCC 2998, 48 h
Summary of the method: (§1)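 NCI ~60-line panel in RPMI-1640 with 5% fetal calf serum and 2 mM L-glutamine, pre-incubated 24 h. Compound in DMSO tested at five 10-fold concentrations (10^-4 to 10^-8 M) with 48 h continuous exposure. Growth measured by sulforhodamine B protein assay. GI50 (50% net growth inhibition), TGI (total inhibition) and LC50 (50% net cell death) derived from dose-response.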

HL-60(TB) = assay: Cytotoxicity against human HL-60(TB) cells after 48 hrs by SRB assay; format: functional; details: HL-60, 48 h
Summary of the method: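 NCI 60-cell-line screen, five-dose assay: cells in RPMI1640 (printed "PMI1640") with 5% fetal calf serum and 2 mM L-glutamine, pre-incubated 24 h before compound addition. Compound in DMSO at 10-4, 10-5, 10-6, 10^-7 and 10^-8 M; continuous 48 h exposure. Growth estimated by sulforhodamine B protein assay; log GI50, TGI and LC50 derived from dose-response.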

SNB-75 = assay: Cytotoxicity against human SNB75 cells after 48 hrs by SRB assay; format: functional; details: SNB-75, 48 h
Summary of the method: (§2)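 NCI 60-cell-line five-dose screen. Cells were grown in 1640 medium with 5% fetal calf serum and 2 mM L-glutamine, with inoculum density set by cell line, and pre-incubated 24 h. Compound in DMSO was added at 10^-4 to 10^-8 M (10-fold steps) with 48 h continuous exposure. Growth was read by SRB protein assay, and GI50, TGI and LC50 were derived from dose-response.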

UACC-62 = assay: Cytotoxicity against human UACC62 cells assessed as cell growth at 10 uM after 48 hrs by SRB assay; format: functional; details: UACC-62, 48 h, read-out: Activity
Summary of the method: (§3)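 NCI primary one-dose screen at 10^-5 M against the full panel of about 60 human tumour cell lines, run to the NCI Drug Evaluation Branch protocol.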

Hs-578T = assay: Cytotoxicity against human Hs578T cells after 48 hrs by SRB assay; format: functional; summary of the method: as §1
SK-MEL-5 = assay: Cytotoxicity against human SK-MEL-5 cells after 48 hrs by SRB assay; format: functional; details: SK-MEL-5, 48 h; summary of the method: as §2
K562 = assay: Cytotoxicity against human K562 cells after 48 hrs by SRB assay; format: functional; details: K562, 48 h; summary of the method: as §1
MDA-MB-468 = assay: Cytotoxicity against human MDA-MB-468 cells after 48 hrs by SRB assay; format: functional; details: MDA-MB-468, 48 h
Summary of the method: (§4)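 NCI five-dose screen on the ~60-line human tumor panel. Cells grown in RPMI-1640 with 5% fetal calf serum and 2 mM L-glutamine, seeded at line-dependent density and preincubated 24 h. Compound added from DMSO at 10-fold dilutions from 10^-4 to 10^-8 M, continuous exposure 48 h. Growth read by sulforhodamine B protein stain. GI50, TGI and LC50 derived per line.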

HOP-62 = assay: Cytotoxicity against human HOP62 cells after 48 hrs by SRB assay; format: functional; details: HOP-62, 48 h; summary of the method: as §1
NCI-H522 = assay: Antitumor activity against human NCI-H522 cells implanted in mouse dosed qd for 4 days by formazan dye-based hollow fiber assay; format: functional, organism-based
Summary of the method: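 Cells grown inside polyvinylidene fluoride hollow fibers; each line implanted into both intraperitoneal and subcutaneous compartments in mice. Compound given ip at two doses on a QD x 4 schedule. Fibers then recovered and viable cell mass measured by formazan dye conversion. Scored 2 per dose giving ≥50% reduction in viable cell mass (%T/C 50).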

U-251 = assay: Cytotoxicity against human U251 cells assessed as cell growth at 10 uM after 48 hrs by SRB assay; format: functional; details: U-251, 48 h, read-out: Activity; summary of the method: as §3
HCT-116 = assay: Cytotoxicity against human HCT116 cells assessed as cell growth at 10 uM after 48 hrs by SRB assay; format: functional; details: HCT-116, 48 h, read-out: Activity
Summary of the method: (§5)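 NCI primary single-dose screen at 10^-5 M against the ~60 human tumour cell line panel. Cells grown in RPMI-1640 with 5% fetal calf serum and 2 mM L-glutamine and pre-incubated 24 h before compound addition. Compound added from DMSO solution with 48 h exposure. Growth read by sulforhodamine B protein staining.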

COLO 205 [1] = assay: Cytotoxicity against human COLO205 cells after 48 hrs by SRB assay; format: functional; details: COLO 205, 48 h; summary of the method: as §1
OVCAR-5 = assay: Cytotoxicity against human OVCAR5 cells assessed as cell growth at 10 uM after 48 hrs by SRB assay; format: functional; details: OVCAR-5, 48 h, read-out: Activity
Summary of the method: (§6)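 NCI primary single-dose screen at 10^-5 M against the full panel of about 60 human tumor cell lines. Cells were in RPMI-1640 with 5% fetal calf serum and 2 mM L-glutamine and preincubated 24 h. Compound was given in DMSO with 48 h exposure. Growth was estimated by sulforhodamine B protein assay.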

SR = assay: Cytotoxicity against human SR cells assessed as cell growth at 10 uM after 48 hrs by SRB assay; format: functional; details: read-out: Activity; summary of the method: as §3
TK-10 = assay: Cytotoxicity against human TK10 cells assessed as cell growth at 10 uM after 48 hrs by SRB assay; format: functional; details: TK-10, 48 h, read-out: Activity; summary of the method: as §3
NCI-H460 = assay: Cytotoxicity against human NCI-H460 cells after 48 hrs by SRB assay; format: functional; details: NCI-H460, 48 h; summary of the method: as §4
MCF7 = assay: Cytotoxicity against human MCF7 cells assessed as cell growth at 10 uM after 48 hrs by SRB assay; format: functional; details: MCF7, 48 h, read-out: Activity; summary of the method: as §6
786-0 = assay: Cytotoxicity against human 786-0 cells after 48 hrs by SRB assay; format: functional; details: 786-0, 48 h; summary of the method: as §1
NCI-H23 = assay: Cytotoxicity against human NCI-H23 cells after 48 hrs by SRB assay; format: functional; details: NCI-H23, 48 h; summary of the method: as §4
COLO 205 [2] = assay: Cytotoxicity against human COLO205 cells assessed as cell growth at 10 uM after 48 hrs by SRB assay; format: functional; details: COLO 205, 48 h, read-out: Activity; summary of the method: as §5

Question: For CCc1ccc(-c2ccc(=O)n(-c3ccc(S(N)(=O)=O)cc3)n2)cc1, which LC50 (HCC 2998) is on record?
Answer: The LC50 was > 100 µM.

Question: And the GI50 (HCC 2998; read-out: GI50)?
Answer: Its GI50 is 2.62 µM.

Question: What about the GI50 (HCC 2998; read-out: pGI50 (converted)) of the same compound?
Answer: The GI50 was 2.63 µM.

Question: And the TGI (HCC 2998; read-out: pTGI)?
Answer: Its TGI is > 100 µM.

Question: And the LC50 (HL-60(TB))?
Answer: Its LC50 is > 100 µM.

Question: What about the GI50 (HL-60(TB); read-out: GI50) of the same compound?
Answer: The GI50 was 0.376 µM.

Question: And the GI50 (HL-60(TB); read-out: pGI50 (converted))?
Answer: The GI50 was 0.38 µM.

Question: What about the TGI (HL-60(TB); read-out: pTGI (converted)) of the same compound?
Answer: Its TGI is 3.02 µM.

Question: And the LC50 (SNB-75)?
Answer: The LC50 was > 100 µM.

Question: And the GI50 (SNB-75; read-out: GI50)?
Answer: The GI50 was 1.76 µM.

Question: What about the GI50 (SNB-75; read-out: pGI50 (converted)) of the same compound?
Answer: Its GI50 is 1.74 µM.

Question: What about the TGI (SNB-75; read-out: pTGI (converted)) of the same compound?
Answer: Its TGI is 28.8 µM.

Question: What about the growth at 10 µM (UACC-62) of the same compound?
Answer: The growth at 10 µM was 38.5%.

Question: And the LC50 (50% net cell kill) (Hs-578T)?
Answer: The LC50 (50% net cell kill) was > 100 µM.

Question: What about the GI50 (Hs-578T; read-out: GI50) of the same compound?
Answer: Its GI50 is 1.03 µM.

Question: What about the GI50 (Hs-578T; read-out: pGI50 (converted)) of the same compound?
Answer: The GI50 was 1.02 µM.

Question: What about the TGI (Hs-578T; read-out: pTGI (converted)) of the same compound?
Answer: Its TGI is 17 µM.

Question: And the LC50 (SK-MEL-5)?
Answer: Its LC50 is > 100 µM.

Question: And the GI50 (SK-MEL-5; read-out: GI50)?
Answer: Its GI50 is 0.453 µM.

Question: And the GI50 (SK-MEL-5; read-out: pGI50 (converted))?
Answer: Its GI50 is 0.457 µM.

Question: And the TGI (SK-MEL-5; read-out: pTGI (converted))?
Answer: Its TGI is 7.59 µM.

Question: And the GI50 (K562; read-out: GI50)?
Answer: The GI50 was 0.257 µM.

Question: And the GI50 (K562; read-out: pGI50 (converted))?
Answer: Its GI50 is 0.257 µM.

Question: What about the CC50 (K562; read-out: pLC50 (the source's name) (converted)) of the same compound?
Answer: The CC50 was > 100 µM.

Question: And the TGI (K562; read-out: pTGI)?
Answer: Its TGI is > 100 µM.

Question: And the LC50 (MDA-MB-468)?
Answer: The LC50 was > 100 µM.

Question: And the GI50 (MDA-MB-468; read-out: GI50)?
Answer: The GI50 was 3.18 µM.

Question: What about the GI50 (MDA-MB-468; read-out: pGI50 (converted)) of the same compound?
Answer: Its GI50 is 3.16 µM.

Question: And the TGI (MDA-MB-468; read-out: pTGI)?
Answer: Its TGI is > 100 µM.

Question: And the LC50 (HOP-62)?
Answer: The LC50 was 70.8 µM.

Question: What about the GI50 (HOP-62; read-out: GI50) of the same compound?
Answer: The GI50 was 2.48 µM.

Question: And the GI50 (HOP-62; read-out: pGI50 (converted))?
Answer: The GI50 was 2.45 µM.

Question: And the TGI (HOP-62; read-out: pTGI (converted))?
Answer: Its TGI is 22.4 µM.

Question: And the Activity (NCI-H522)?
Answer: Its Activity is “inactive”.

Question: And the growth at 10 µM (U-251)?
Answer: The growth at 10 µM was 35%.

Question: And the growth at 10 µM (HCT-116)?
Answer: The growth at 10 µM was 16.8%.

Question: What about the LC50 (COLO 205 [1]) of the same compound?
Answer: The LC50 was > 100 µM.

Question: And the GI50 (COLO 205 [1]; read-out: GI50)?
Answer: The GI50 was 0.976 µM.

Question: What about the GI50 (COLO 205 [1]; read-out: pGI50 (converted)) of the same compound?
Answer: Its GI50 is 0.977 µM.

Question: And the TGI (COLO 205 [1]; read-out: pTGI (converted))?
Answer: The TGI was 30.9 µM.

Question: And the growth at 10 µM (OVCAR-5)?
Answer: Its growth at 10 µM is 91.6%.

Question: What about the growth at 10 µM (SR) of the same compound?
Answer: Its growth at 10 µM is -11.9%.

Question: And the growth at 10 µM (TK-10)?
Answer: The growth at 10 µM was 76.8%.

Question: What about the LC50 (NCI-H460) of the same compound?
Answer: The LC50 was 63.1 µM.

Question: And the GI50 (NCI-H460; read-out: GI50)?
Answer: Its GI50 is 0.438 µM.

Question: What about the GI50 (NCI-H460; read-out: pGI50 (converted)) of the same compound?
Answer: Its GI50 is 0.437 µM.

Question: And the TGI (NCI-H460; read-out: pTGI (converted))?
Answer: The TGI was 4.47 µM.

Question: What about the growth at 10 µM (MCF7) of the same compound?
Answer: Its growth at 10 µM is 30.1%.

Question: What about the LC50 (50% net cell kill) (786-0) of the same compound?
Answer: Its LC50 (50% net cell kill) is > 100 µM.

Question: What about the GI50 (786-0; read-out: GI50) of the same compound?
Answer: Its GI50 is 10.2 µM.

Question: And the GI50 (786-0; read-out: pGI50 (converted))?
Answer: The GI50 was 10.2 µM.

Question: What about the TGI (786-0; read-out: pTGI (converted)) of the same compound?
Answer: Its TGI is 63.1 µM.

Question: What about the LC50 (NCI-H23) of the same compound?
Answer: Its LC50 is > 100 µM.

Question: What about the GI50 (NCI-H23; read-out: GI50) of the same compound?
Answer: The GI50 was 16.9 µM.

Question: And the GI50 (NCI-H23; read-out: pGI50 (converted))?
Answer: Its GI50 is 17 µM.

Question: What about the TGI (NCI-H23; read-out: pTGI) of the same compound?
Answer: Its TGI is > 100 µM.

Question: What about the growth at 10 µM (COLO 205 [2]) of the same compound?
Answer: The growth at 10 µM was 26%.
